# NPY-Y2 PAM-ag = human NPY-Y2 potentiation or agonism, primary screen. P49146. cells expressing NPY-Y2, potentiator/agonist read-out. activation, % at 3.6 µM. 0.45% of 220,000 active; in the data active means activation above about 27%;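 further: cells stimulated with NPY near EC25 plus isoproterenol at EC100; 0% = vehicle plus submaximal agonist and 100% = vehicle plus saturating agonist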
# Target sequence (P49146 whole entry, looked up): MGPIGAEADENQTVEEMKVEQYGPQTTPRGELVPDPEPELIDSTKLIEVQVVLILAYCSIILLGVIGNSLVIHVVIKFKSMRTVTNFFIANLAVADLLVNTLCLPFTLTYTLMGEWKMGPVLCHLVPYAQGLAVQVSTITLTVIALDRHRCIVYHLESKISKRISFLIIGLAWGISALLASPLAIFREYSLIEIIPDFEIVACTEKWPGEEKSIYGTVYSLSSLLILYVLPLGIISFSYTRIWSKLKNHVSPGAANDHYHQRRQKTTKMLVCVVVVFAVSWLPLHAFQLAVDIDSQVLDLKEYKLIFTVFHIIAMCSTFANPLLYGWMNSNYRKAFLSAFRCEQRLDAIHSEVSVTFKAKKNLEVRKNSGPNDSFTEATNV
# NPY-Y1 PAM-ag = human NPY-Y1 potentiation or agonism, primary screen | AID 1304 | NPY-Y1 expressing cells, potentiator/agonist activation | P25929 | 0.37% of 220,000 active | activation, % at 3.6 µM; in the data active means activation above about 33%, passing the limit was not always enough;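 further: cells stimulated with NPY at EC10 then isoproterenol at EC100; 0% = low agonist plus stimulus and 100% = saturating agonist plus stimulus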
# S1P4 antag = blocks the human S1P4 receptor; S1P4-expressing cells, antagonist mode, reporter read-out; inhibition, % at 4.98 µM; 0.26% of 220,000 active; in the data active means inhibition above about 29%;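 further: 0% = wells stimulated with agonist and 100% = vehicle wells without agonist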
# NPY Y1 blocker = blocks the human neuropeptide Y Y1 receptor | HEK293-CNG Y1 cells, membrane potential fluorescence; NPY at EC95, then isoproterenol | inhibition, % at 3.6 µM | 1% of 200,000 active;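 active means inhibition above the campaign mean inhibition of all tested compounds plus 3 SD, cut at about 20% in these data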;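 further: 0% = DMSO wells given NPY plus isoproterenol and 100% = isoproterenol alone without NPY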
#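 Test system – HEK293 Y1/CNG channel cell line · Also added – NPY agonist 25 nM, then isoproterenol 1 µM plus Ro 20-1724 25 µM · Compound dosing – one concentration, 3.6 µM, in 0.4% DMSO · Schedule – compound incubation 1 h at room temperature, readout 45 min post-stimulation · Technique – fluorescence, membrane potential probe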
# NPY Y2 blocker = antagonists of human neuropeptide Y receptor Y2; P49146; NPY-Y2 expressing cells, antagonist mode; inhibition, % at 2.7 µM; 0.99% of 140,000 active; AID 793; in the data active means inhibition above about 17%;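 further: 0% = vehicle with agonist challenge and 100% = reference antagonist with challenge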
# S1P4 ag = human S1P4 receptor agonism; 0.35% of 220,000 active; S1P4-expressing cell line, agonist reporter assay; activation, % at 4.98 µM; AID 1509; O95977; in the data active means activation above about 11%;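 further: 0% = DMSO vehicle and 100% = reference agonist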
# NPY-Y1 antag ct = human NPY-Y1 antagonism in NPY-Y2 counter-screen. shares compounds with NPY Y2 blocker. cell-based NPY-Y1 antagonism counterscreen. inhibition, % at 3.6 µM. 19% of 710 active; in the data active means inhibition above about 20%;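 further: cells challenged with NPY then isoproterenol with cAMP sensed through a CNG channel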
# NPY-Y2 ant conf = human NPY-Y2 antagonism, confirmation; shares compounds with NPY Y2 blocker; HEK293 NPY-Y2 CNG channel, membrane potential fluorescence; inhibition, % at 2.8 µM; 32% of 710 active;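 active means mean inhibition of triplicate wells above the hit cutoff set in the primary screen, cut at about 17% in these data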;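 further: 0% = DMSO with NPY challenge and 100% = BIIE0246 high control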
# * = called active by the depositor; nt = no result given. Hits are enriched below; roughly 2.4% of the tested compounds scored in any of these assays.
SMILES,NPY-Y2 PAM-ag,NPY-Y1 PAM-ag,S1P4 antag,NPY Y1 blocker,NPY Y2 blocker,S1P4 ag,NPY-Y1 antag ct,NPY-Y2 ant conf
C/C(=N/NS(C)(=O)=O)c1ccc2ccccc2c1,-2.5,-10.3,4.7,1.4,17.1*,-0.6,7.5,4.8
Cc1ccc(S(=O)(=O)n2nc(-c3cccnc3)nc2N)cc1,3.8,1.3,-7.8,4.8,1.3,-0.6,nt,nt
Cc1ccc(OCC(=O)N/N=C/C=C/c2ccco2)cc1C,-18.5,-7.1,-5.7,6.1,9.2,-2.1,nt,nt
N#Cc1c(NC(=O)CCn2cnc3ccccc3c2=O)oc(-c2ccccc2)c1-c1ccccc1,5.8,-17.0,0.4,19.8,20.1*,2.7,23.2*,10.9
COc1ccc(Cl)cc1NC(=O)CSc1nnc(CN2CCOCC2)n1-c1ccc(Cl)cc1,11.7,13.4,-11.5,-2.5,2.8,0.2,nt,nt
Cc1ccccc1C(=O)c1cccn1CC(=O)NCCN1CCN(c2cccc(C)c2C)CC1,-20.6,-61.4,-23.4,19.7,21.4*,-1.2,18.9,24.6*
O=C(O)CSc1nnc(-c2ccc3c(c2)OCO3)o1,-21.6,-31.5,-23.7,13.9,31.4*,1.4,17.7,18.0*
COc1ccc(CN2CCN(C(C)C)C(CCO)C2)cc1Cn1cccn1 (configuration not stated),5.6,-5.6,3.8,-1.7,nt,-0.9,nt,nt
c1ccc(-c2oc3ncnc(NCCCN4CCOCC4)c3c2-c2ccccc2)cc1,-8.5,8.1,-11.2,10.6,17.6*,-0.6,16.6,16.8
COc1ccccc1NC(=O)Nc1ccc(CC#N)cc1,-11.2,11.7,5.2,nt,nt,1.7,nt,nt
C=C(C)CSc1nc2c(c(=O)[nH]c(=O)n2C)n1CCC(C)C,10.5,-8.0,-15.2,1.9,22.1*,-0.9,1.9,-0.1
CCn1nc(C(=O)OCC(=O)c2cc(C)n(Cc3cccs3)c2C)c2ccccc2c1=O,-23.8,-15.2,-3.6,16.7,24.4*,0.1,19.5,24.9*
Cc1cc(Cl)ccc1N(CC(=O)NCc1ccc2c(c1)OCO2)S(C)(=O)=O,3.6,3.8,-4.0,0.5,nt,0.5,nt,nt
Cc1cc(C(=O)COC(=O)c2ccccc2O)c(C)n1Cc1cccs1,-7.1,-6.0,0.2,12.0,13.2,-2.4,nt,nt
CC(C)(C)n1nnnc1C(c1cccs1)N(Cc1ccc(Cl)cc1)CC1CCCO1 (configuration not stated),2.4,-20.6,-0.4,11.3,28.3*,2.7,19.4,10.8
Cc1cccc(-c2nnc3sc(-c4ccccc4C)nn23)c1,-9.3,-39.7,-5.1,7.5,18.6*,0.8,7.1,13.4
CC(C)(C)c1ccc(OCC(O)CNC(=O)c2ccccc2C(=O)O)cc1 (configuration not stated),-10.9,-54.4,-22.3,16.5,6.2,-3.4,nt,nt
Cn1c(=O)cc(OCC(=O)NCc2cccs2)c2ccccc21,1.4,11.5,-11.0,3.0,nt,-1.3,nt,nt
Cn1c(NC(=O)Cc2ccc(F)cc2)cc(=O)n(C)c1=O,-3.6,-10.8,-6.8,8.3,-1.5,-0.2,nt,nt
O=C(c1ccc(S(=O)(=O)Nc2ccc(F)cc2)cc1)N1CCN(c2ccccn2)CC1,8.1,-2.9,-0.4,-5.0,nt,1.3,nt,nt
O=C(Nc1cccc(-c2nc3ncccc3o2)c1)c1cc2ccccc2o1,-9.1,-9.6,-1.2,5.4,8.8,-0.2,nt,nt
CCOC(=O)Nc1cccc(Cl)c1C,-2.2,-19.0,-15.0,3.9,0.9,-3.0,nt,nt
OC1(c2ccccc2)CCN(Cc2ccccc2)C2CCCCC21 (configuration not stated),-25.4,-26.9,1.5,17.9,29.5*,-2.3,18.7,42.8*
O=[N+]([O-])c1ccc(-c2csc(Nc3ccccc3)[n+]2Cc2ccccc2)cc1,11.8,-4.2,-14.8,10.7,18.7*,-2.0,11.3,8.7
COc1ccc(/C=C\C(=O)c2c(O)ccc3c(C)cc(=O)oc23)cc1,-26.4,-32.1,1.7,14.8,9.7,-0.5,nt,nt
SMILES,NPY-Y2 PAM-ag,NPY-Y1 PAM-ag,S1P4 antag,NPY Y1 blocker,NPY Y2 blocker,S1P4 ag,NPY-Y1 antag ct,NPY-Y2 ant conf
COc1ccc(NC(=O)CSc2nc3ccccc3c(=O)n2CCCN2CCCCC2)c(OC)c1,-13.0,-45.3,-2.0,14.8,23.9*,1.1,13.9,20.1*
CCc1cc2ccccc2nc1SCC(=O)Nc1cc(OC)c(OC)cc1C(=O)O,-20.0,-43.0,-2.1,11.9,4.5,2.1,nt,nt
CCOC(=O)c1cc(-c2ccc3c(c2)OCCO3)nc2c1c(C)nn2CCC#N,-11.2,-18.4,4.3,6.5,4.2,-1.0,nt,nt
CCOc1ccc(C(C(=O)NC2CCCC2)N(Cc2ccccc2)C(=O)c2nsc(Cl)c2Cl)cc1 (configuration not stated),-16.2,-24.8,-0.5,18.3,25.0*,0.0,20.6*,13.8
N#Cc1nc(-c2ccc(Cl)cc2)oc1NCc1cccc2c1OCO2,-7.1,-38.2,-9.0,12.1,19.8*,2.3,21.1*,19.6*
CC(=O)c1ccc(NC(=O)c2ccn(C(=O)OCC(C)C)n2)cc1,-4.3,1.2,-16.4,-1.8,0.1,1.5,nt,nt
Cc1[nH]c2ccccc2c1C(=O)CN1C(=O)NC2(CC(C)CC(C)(C)C2)C1=O (configuration not stated),9.0,1.6,2.1,-0.8,-2.1,-0.5,nt,nt
CCN=c1scc(-c2cccs2)n1/N=C/c1cc(OC)ccc1O,-0.7,-13.5,-7.0,-1.1,3.5,0.6,nt,nt
Cc1ccc(Cc2nnc3n(-c4ccccc4)nc(C(=O)c4ccccc4)n3c2=O)cc1,-6.5,-59.2,1.5,5.2,17.2*,0.1,40.4*,67.4*
Oc1cccc(-c2nc3ccc4ccccc4c3c3c2CCC3)c1,-35.7,-29.7,9.7,16.0,30.0*,-2.7,10.1,31.5*
CC(C)(C)OC(=O)COc1cc(O)c2c(=O)cc(-c3ccccc3)oc2c1,0.5,9.1,-4.9,0.1,16.3,-0.3,nt,nt
COc1ccc(-c2nnc3n2N=C(c2cccc(Br)c2)CS3)cc1OC,-1.0,2.3,-7.3,2.3,19.4*,0.1,4.1,8.7
COc1ccccc1C(c1nnnn1CCc1ccccc1)N1CCCCCC1 (configuration not stated),1.4,6.8,3.7,14.6,26.4*,-1.9,6.0,4.0
Cc1cccc(NC(=O)C(c2cccc([N+](=O)[O-])c2)N2CCCCC2)c1 (configuration not stated),-9.9,-11.7,12.7,15.0,17.4*,1.5,16.2,6.2
O=C(O)CC(Cc1ccc(Cl)cc1)C(=O)NCc1ccccc1 (configuration not stated),-10.4,-13.6,-14.2,12.3,7.3,1.8,nt,nt
CN(CC(=O)Nc1ccc(C#N)cc1)Cc1ccc(Cl)cc1,-7.1,-7.6,-7.9,2.7,18.1*,-0.1,2.4,1.2
CCN(CC)CCCNc1nc2cc(OC)c(OC)cc2c2nc(-c3cccnc3)nn12,-18.3,-14.0,-30.4,-1.2,4.2,0.3,nt,nt
